Source: ChEMBL document CHEMBL1177686, “Constrained peptidomimetics as antiplasmodial falcipain-2 inhibitors” (Bioorg Med Chem, 2010)

Tests used:
[1] = target: Rhodesain (Trypanosoma brucei rhodesiense, UniProt Q95PM0); assay: Inhibition of Trypanosoma brucei rhodesiense rhodesain after 10 mins
Summary of the method: (§1)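 Rhodesain with Cbz-Phe-Arg-AMC 10 µM in 100 mM sodium acetate pH 5.5, 10 mM DTT. Fluorescence (ex 365/em 460 nm) read continuously for 10 min at increasing inhibitor levels, duplicate runs. Kiapp and kinac from hyperbolic kobs fit, corrected to Ki using Km 0.9 µM. k2nd as kinac/Ki, or from kobs/[I] when linear. Dixon plot if time-independent.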

[2] = target: T1, Procathepsin L (Homo sapiens, UniProt P07711); assay: Ratio of Kinact to Ki for human cathepsin L
Summary of the method: (§2)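 Cathepsin L assay on Cbz-Phe-Arg-AMC 5 µM. […] Second-order constant k2nd taken as kinac/Ki.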
Target sequence in this assay (P07711 114-333 limits assumed): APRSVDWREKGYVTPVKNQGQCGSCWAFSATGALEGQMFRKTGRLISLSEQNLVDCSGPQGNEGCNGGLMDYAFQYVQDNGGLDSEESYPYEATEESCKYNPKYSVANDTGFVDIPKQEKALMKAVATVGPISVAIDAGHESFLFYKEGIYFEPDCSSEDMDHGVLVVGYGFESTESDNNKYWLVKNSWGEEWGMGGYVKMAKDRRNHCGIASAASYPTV

[3] = target: Cathepsin B (Homo sapiens, UniProt P07858); assay: Inhibition of human cathepsin B
[4] = test system: Plasmodium falciparum; assay: Antiplasmodial activity against Plasmodium falciparum FCBR infected in human erythrocytes assessed as parasite viability; type: functional, organism-based; conditions: FCBR/Columbia
Summary of the method: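 P. falciparum FCBR kept in human A Rh+ erythrocytes, RPMI 1640 with 25 mM HEPES, 20 mM bicarbonate, 0.5% AlbuMAX I, 2.5% hematocrit, 37 °C, 94% N2/1% O2/5% CO2. Early-stage parasites plated at 1% parasitemia with compound (DMSO stock diluted 10-fold in 50% ethanol), 100-0.0488 µM, quadruplicates. Ethanol-only negative and 2 µM chloroquine positive controls. Viability assayed by a published method.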

[5] = Selectivity ratio of Ki for Plasmodium falciparum recombinant falcipain-2 to Ki for Trypanosoma brucei rhodesiense rhodesain
[6] = target: T1, Procathepsin L; assay: Inhibition of human cathepsin L; summary of the method: as §2
Target sequence in this assay (P07711 whole entry): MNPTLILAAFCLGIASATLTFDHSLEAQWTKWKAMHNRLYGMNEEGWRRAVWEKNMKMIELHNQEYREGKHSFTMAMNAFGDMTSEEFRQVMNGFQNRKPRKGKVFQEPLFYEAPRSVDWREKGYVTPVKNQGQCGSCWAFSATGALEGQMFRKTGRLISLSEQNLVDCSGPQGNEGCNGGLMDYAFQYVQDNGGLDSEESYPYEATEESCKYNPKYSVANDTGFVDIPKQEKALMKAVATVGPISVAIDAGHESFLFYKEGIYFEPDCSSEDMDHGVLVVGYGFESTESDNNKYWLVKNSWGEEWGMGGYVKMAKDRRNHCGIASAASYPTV

[7] = target: T2, Falcipain 2 (Plasmodium falciparum, UniProt Q9N6S8); assay: Inhibition of Plasmodium falciparum recombinant falcipain-2 after 10 min
T2 sequence (Q9N6S8 whole entry): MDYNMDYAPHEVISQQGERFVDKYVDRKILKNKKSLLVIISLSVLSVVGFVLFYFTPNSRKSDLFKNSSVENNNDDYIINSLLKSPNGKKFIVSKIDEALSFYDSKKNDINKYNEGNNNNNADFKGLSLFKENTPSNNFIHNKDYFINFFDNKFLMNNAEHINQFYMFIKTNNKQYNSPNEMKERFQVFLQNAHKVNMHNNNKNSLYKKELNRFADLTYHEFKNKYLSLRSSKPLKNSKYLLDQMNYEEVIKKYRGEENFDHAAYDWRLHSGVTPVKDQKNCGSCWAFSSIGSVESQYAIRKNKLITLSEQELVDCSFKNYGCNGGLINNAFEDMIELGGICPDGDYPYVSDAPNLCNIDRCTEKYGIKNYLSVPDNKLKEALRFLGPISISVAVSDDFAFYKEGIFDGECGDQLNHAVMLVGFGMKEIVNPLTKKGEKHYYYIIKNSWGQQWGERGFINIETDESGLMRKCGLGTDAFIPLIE

[8] = target: Rhodesain (Trypanosoma brucei rhodesiense) (UniProt Q95PM0); assay: Ratio of Kinact to Ki for Trypanosoma brucei rhodesiense rhodesain after 10 mins; summary of the method: as §1
[9] = target: T3, Falcipain 2 (Plasmodium falciparum) (UniProt Q9N6S8); assay: Ratio of Kinact to Ki for Plasmodium falciparum recombinant falcipain-2 after 10 min
T3 sequence (whole entry): T2 sequence (Q9N6S8 whole entry)

Sequence of Rhodesain (Q95PM0 whole entry): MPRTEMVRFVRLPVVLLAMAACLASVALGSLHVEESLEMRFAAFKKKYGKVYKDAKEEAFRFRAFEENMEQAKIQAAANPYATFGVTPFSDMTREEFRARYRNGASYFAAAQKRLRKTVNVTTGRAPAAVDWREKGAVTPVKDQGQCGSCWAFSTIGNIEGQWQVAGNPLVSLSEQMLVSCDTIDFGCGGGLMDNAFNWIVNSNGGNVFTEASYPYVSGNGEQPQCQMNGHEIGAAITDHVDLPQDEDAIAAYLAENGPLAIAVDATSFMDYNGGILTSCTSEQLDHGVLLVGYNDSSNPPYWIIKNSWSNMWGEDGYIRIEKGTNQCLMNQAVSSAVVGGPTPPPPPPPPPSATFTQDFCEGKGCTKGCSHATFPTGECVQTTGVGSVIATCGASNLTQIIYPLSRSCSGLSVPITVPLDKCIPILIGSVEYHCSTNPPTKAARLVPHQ
Sequence of Rhodesain (Trypanosoma brucei rhodesiense) (Q95PM0 1-450): as the sequence (Q95PM0 whole entry) above

Compound | Ki [1] [µM] | Ratio [2] | Ki [3] [µM] | IC50 [4] [µM] | Ratio Ki [5] | Ki [6] [µM] | Ki [7] [µM] | Activity [4] | Ratio [8] | Ratio [9]
COC(=O)/C=C/CNC(=O)CN1C(=O)[C@@H](COC(=O)Nc2cccc3ccccc23)N=C(c2ccccc2)c2ccccc21 | 0.93 | 6400 | 25 | 17.6 | 5 | 12.2 | 3.48 |  |  | 
COC(=O)/C=C/CNC(=O)CN1C(=O)[C@@H](COC(=O)Nc2ccc(OC)cc2)N=C(c2ccccc2)c2ccccc21 | 4.3 | 12500 | 2.23 | 33.1 | 5 | 12 | 15.1 |  |  | 
C=CCNC(=O)CN1C(=O)[C@@H](CO)N=C(c2ccccc2)c2ccccc21 |  |  |  |  | 5 |  |  | Dose-dependent effect |  | 
COC(=O)/C=C/CNC(=O)CN1C(=O)[C@@H](COC(=O)NC23CC4CC(CC(C4)C2)C3)N=C(c2ccccc2)c2ccccc21 | 0.0026 | 550 | 13.7 | 10.7 | 5 | 65 | 0.014 |  | 4.62e+06 | 1.16e+06
CCCCNC(=O)OC[C@H]1N=C(c2ccccc2)c2ccccc2N(CC(=O)NC/C=C/C(=O)OC)C1=O |  | 9400 | 20.4 |  | 5 | 2.7 | > 100 | Dose-dependent effect |  | 
COC(=O)/C=C/CNC(=O)CN1C(=O)[C@@H](COC(=O)NC2CCCCC2)N=C(c2ccccc2)c2ccccc21 |  |  | 12.4 |  | 5 | 76.5 | 89 | Dose-dependent effect |  | 
COC(=O)/C=C/CNC(=O)CN1C(=O)[C@@H](COC(=O)Nc2ccc(Cl)cc2C(F)(F)F)N=C(c2ccc(Br)cc2)c2ccccc21 | 0.47 |  | > 150 | 6.33 | 5 | > 150 | 1.56 |  | 46000 | 24500
COC(=O)/C=C/[C@H](CC(C)C)NC(=O)CN1C(=O)[C@@H](COC(=O)Nc2ccc(Cl)cc2C(F)(F)F)N=C(c2ccccc2)c2ccccc21 | 0.87 |  | 39.1 | 26.9 | 5 | > 150 | 2.22 |  | 36000 | 18000
COC(=O)/C=C/CNC(=O)CN1C(=O)[C@@H](COC(=O)Nc2ccc(Cl)cc2C(F)(F)F)N=C(c2ccccc2)c2ccccc21 | 0.81 |  |  |  | 5 |  | 0.017 |  | 34600 | 3.57e+06
CC(C)C[C@H](NC(=O)[C@H]1O[C@@H]1C(=O)O)C(=O)NCCCCN=C(N)N |  |  |  |  |  |  |  |  |  | 1.59e+06
COC(=O)/C=C/CNC(=O)CN1C(=O)[C@@H](COC(=O)Nc2ccc(Cl)cc2C(F)(F)F)N=C(c2ccc(OC)cc2)c2ccccc21 |  |  | 10.9 |  | 5 | 59.9 | > 100 |  |  | 
COC(=O)/C=C/CNC(=O)CN1C(=O)[C@@H](COC(=O)Nc2ccc(Cl)cc2C(F)(F)F)N=C(c2ccccc2)c2cc(Cl)ccc21 | 0.087 |  | 6.1 | 28.9 | 5 | 29.8 | 0.46 |  | 220000 | 76000
